Data published in ChEMBL document CHEMBL1208737, “Synthesis and in vitro evaluation of N-alkyl-3-hydroxy-3-(2-imino-3-methyl-5-oxoimidazolidin-4-yl)indolin-2-one analogs as potential anticancer agents” (2010).

Assays:
Assay type in all cases: functional
HL-60(TB) = assay: Growth inhibition of human HL-60(TB) cells by sulforhodamine B assay
In short: (§1)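 Five-dose response testing across a 57-line human tumour panel (leukemia, non-small cell lung, colon, CNS, melanoma, ovarian, renal, prostate, breast), done after a single-dose primary screen run per the NCI method. Effect plotted against log10 molar drug concentration for each cell line. GI50 is the concentration giving a 50% reduction in net protein increase versus control cells.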

SF-295 = assay: Growth inhibition of human SF295 cells by sulforhodamine B assay; in short: as §1
SN12C = assay: Growth inhibition of human SN12C cells by sulforhodamine B assay; in short: as §1
[1] = Growth inhibition of human […] cells by sulforhodamine B assay; in short: as §1
786-0 = assay: Growth inhibition of human 786-0 cells by sulforhodamine B assay; in short: as §1
CAKI-1 = assay: Growth inhibition of human Caki1 cells by sulforhodamine B assay; in short: as §1
[2] = Growth inhibition of human Hs 578T cells by sulforhodamine B assay; in short: as §1
HOP-62 = assay: Growth inhibition of human HOP62 cells by sulforhodamine B assay; in short: as §1
SK-MEL-2 = assay: Growth inhibition of human SK-MEL-2 cells by sulforhodamine B assay; in short: as §1
M14 = assay: Growth inhibition of human M14 cells by sulforhodamine B assay; in short: as §1
CCRF-CEM = assay: Growth inhibition of human CCRF-CEM cells by sulforhodamine B assay; in short: as §1
SW-620 = assay: Growth inhibition of human SW620 cells by sulforhodamine B assay; in short: as §1
SNB-19 = assay: Growth inhibition of human SNB19 cells by sulforhodamine B assay; in short: as §1
OVCAR-3 = assay: Growth inhibition of human OVCAR-3 cells by sulforhodamine B assay; in short: as §1
SK-OV-3 = assay: Growth inhibition of human SKOV3 cells by sulforhodamine B assay; in short: as §1
MCF7 = assay: Growth inhibition of human MCF7 cells by sulforhodamine B assay; in short: as §1
OVCAR-5 = assay: Growth inhibition of human OVCAR5 cells by sulforhodamine B assay; in short: as §1
SNB-75 = assay: Growth inhibition of human SNB75 cells by sulforhodamine B assay; in short: as §1
SK-MEL-28 = assay: Growth inhibition of human SK-MEL-28 cells by sulforhodamine B assay; in short: as §1
SF-268 = assay: Growth inhibition of human SF268 cells by sulforhodamine B assay; in short: as §1
NCI-H226 = assay: Growth inhibition of human NCI-H226 cells by sulforhodamine B assay; in short: as §1
MOLT-4 = assay: Growth inhibition of human MOLT4 cells by sulforhodamine B assay; in short: as §1
ACHN = assay: Growth inhibition of human ACHN cells by sulforhodamine B assay; in short: as §1
NCI-H460 = assay: Growth inhibition of human NCI-H460 cells by sulforhodamine B assay; in short: as §1
HCT-116 = assay: Growth inhibition of human HCT116 cells by sulforhodamine B assay; in short: as §1
LOX IMVI = assay: Growth inhibition of human LOXIMVI cells by sulforhodamine B assay
In short: (§2)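 Five-dose response testing across the 57-line human tumour panel. Growth effect was plotted against log10 drug concentration for each cell line. GI50 is the molar concentration giving a 50% reduction in net protein increase relative to untreated control cells. TGI (total growth inhibition) and LC50 (concentration lethal to 50% of cells) were read from the same curves.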

IGROV-1 = assay: Growth inhibition of human IGROV1 cells by sulforhodamine B assay; in short: as §1
MDA-MB-468 = assay: Growth inhibition of human MDA-MB-468 cells by sulforhodamine B assay; in short: as §1
EKVX = assay: Growth inhibition of human EKVX cells by sulforhodamine B assay; in short: as §1
SF-539 = assay: Growth inhibition of human SF539 cells by sulforhodamine B assay; in short: as §1
MDA-MB-435 = assay: Growth inhibition of human MDA-MB-435 cells by sulforhodamine B assay; in short: as §1
PC-3 = assay: Growth inhibition of human PC3 cells by sulforhodamine B assay; in short: as §1
HCT-15 = assay: Growth inhibition of human HCT15 cells by sulforhodamine B assay; in short: as §1
TK-10 = assay: Growth inhibition of human TK10 cells by sulforhodamine B assay
In short: (§3)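 Part of a 57-line human tumour cell panel run at five doses. Growth effect was plotted against log10 molar drug concentration for each cell line. GI50 is the concentration giving a 50% reduction in net protein increase relative to untreated control cells, read from the dose-response curve.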

OVCAR-8 = assay: Growth inhibition of human OVCAR8 cells by sulforhodamine B assay; in short: as §1
MDA-MB-231 = assay: Growth inhibition of human MDA-MB-231 cells by sulforhodamine B assay; in short: as §1
HT-29 = assay: Growth inhibition of human HT-29 cells by sulforhodamine B assay; in short: as §1
DU-145 = assay: Growth inhibition of human DU145 cells by sulforhodamine B assay; in short: as §1
UO-31 = assay: Growth inhibition of human UO31 cells by sulforhodamine B assay; in short: as §3
Malme-3M = assay: Growth inhibition of human MALME-3M cells by sulforhodamine B assay; in short: as §1
OVCAR-4 = assay: Growth inhibition of human OVCAR4 cells by sulforhodamine B assay; in short: as §1
NCI/ADR-RES = assay: Growth inhibition of human NCI/ADR-RES cells by sulforhodamine B assay; in short: as §1
A549 = assay: Growth inhibition of human A549 cells by sulforhodamine B assay; in short: as §2
[3] = read-out: LC50 (the source's name)

## COc1ccc(CN2C(=O)C(O)(C3C(=O)NC(=N)N3C)c3cc(Cl)ccc32)cc1 (stereo not drawn)
HL-60(TB)
  GI50: 3.22 µM
  LC50: > 100 µM
SF-295
  GI50: 3.71 µM
SF-295; [3]
  CC50: > 100 µM
SN12C
  GI50: 5.94 µM
SN12C; [3]
  CC50: > 100 µM
[1]
  GI50: 2.62 µM
[1]; [3]
  CC50: > 100 µM
786-0
  GI50: 3.44 µM
786-0; [3]
  CC50: 43 µM
CAKI-1
  GI50: 1.98 µM
CAKI-1; [3]
  CC50: > 100 µM
[2]
  GI50: 2.04 µM
[2]; [3]
  CC50: > 100 µM
HOP-62
  GI50: 5.12 µM
HOP-62; [3]
  CC50: > 100 µM
SK-MEL-2
  GI50: 10.4 µM
SK-MEL-2; [3]
  CC50: 96 µM
M14
  GI50: 3.59 µM
  LC50: 61.4 µM
CCRF-CEM
  GI50: 2.06 µM
CCRF-CEM; [3]
  CC50: > 100 µM
SW-620
  GI50: 2.59 µM
SW-620; [3]
  CC50: 49.6 µM
SNB-19
  GI50: 17.2 µM
SNB-19; [3]
  CC50: > 100 µM
OVCAR-3
  GI50: 2.08 µM
OVCAR-3; [3]
  CC50: 11.5 µM
SK-OV-3
  GI50: 30.1 µM
SK-OV-3; [3]
  CC50: > 100 µM
MCF7
  GI50: 3.22 µM
  LC50 (concentration killing 50% of starting cells): > 100 µM
OVCAR-5
  GI50: 34.9 µM
OVCAR-5; [3]
  CC50: > 100 µM
SNB-75
  GI50: 3.39 µM
SNB-75; [3]
  CC50: > 100 µM
SK-MEL-28
  GI50: 50.3 µM
SK-MEL-28; [3]
  CC50: > 100 µM
SF-268
  GI50: 3.31 µM
SF-268; [3]
  CC50: 64.9 µM
NCI-H226
  GI50: 26.8 µM
NCI-H226; [3]
  CC50: > 100 µM
MOLT-4
  GI50: 2.94 µM
MOLT-4; [3]
  CC50: > 100 µM
ACHN
  GI50: 20.4 µM
ACHN; [3]
  CC50: > 100 µM
NCI-H460
  GI50: 26.8 µM
  LC50: > 100 µM
HCT-116
  GI50: 3 µM
  LC50: 34.5 µM
LOX IMVI
  GI50: 0.75 µM
  TGI: 11.8 µM
LOX IMVI; [3]
  CC50: 60 µM
IGROV-1
  GI50: 2.59 µM
IGROV-1; [3]
  CC50: > 100 µM
MDA-MB-468
  GI50: 2.29 µM
  LC50 (concentration causing 50% net cell kill): > 100 µM
EKVX
  GI50: 28.5 µM
  LC50: > 100 µM
SF-539
  GI50: 3.12 µM
SF-539; [3]
  CC50: 79.1 µM
MDA-MB-435
  GI50: 6.12 µM
MDA-MB-435; [3]
  CC50: 93.1 µM
PC-3
  GI50: 4.27 µM
PC-3; [3]
  CC50: > 100 µM
HCT-15
  GI50: 12.6 µM
  LC50 (concentration killing 50% of starting cells): > 100 µM
TK-10
  GI50: 4.11 µM
TK-10; [3]
  CC50: > 100 µM
OVCAR-8
  GI50: 1.35 µM
OVCAR-8; [3]
  CC50: 17.2 µM
MDA-MB-231
  GI50: 8.55 µM
MDA-MB-231; [3]
  CC50: > 100 µM
HT-29
  GI50: 1.38 µM
  LC50: 44.1 µM
DU-145
  GI50: 3.76 µM
DU-145; [3]
  CC50: 74.6 µM
UO-31
  GI50: 4.15 µM
UO-31; [3]
  CC50: > 100 µM
Malme-3M
  GI50: 29.6 µM
Malme-3M; [3]
  CC50: > 100 µM
OVCAR-4
  GI50: 5.52 µM
OVCAR-4; [3]
  CC50: > 100 µM
NCI/ADR-RES
  GI50: 1.88 µM
NCI/ADR-RES; [3]
  CC50: 36.5 µM
A549
  GI50: 0.19 µM
  LC50: 10.9 µM
  TGI: 1.96 µM
